# Measured values taken from ChEMBL document CHEMBL4689842, “EUbOPEN Chemogenomics Library wave 1” (2021).
# Tested on: Fibroblast
# Assay: Multiplex assay against human fibroblast
# Assay type: toxicity, cell-based
# Method in brief: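 Cells were classed with CellPathfinder machine-learning gating, first as Hoechst high-intensity objects or normal cells, then (normal cells) as healthy, pyknosed or fragmented nuclei, and finally (pyknosed cells) as mitotic or apoptotic. Staining of live cells at seeding used Hoechst33342, BioTracker Green Microtubule Cytoskeleton Dye, MitoTracker Red and Annexin V Alexa Fluor 680, with imaging on a CQ1 microscope at 37°C and 5% CO2 after compound addition. Tubulin, mitochondrial-mass and membrane-permeability phenotypes are per cents of healthy-nucleus cells.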
# [1] = 12 h, 1 µM, compound concentration 1 uM, replicate 1
# [2] = 12 h, 1 µM, compound concentration 1 uM, replicate 2
# [3] = 12 h, 10 µM, compound concentration 10 uM, replicate 1
# [4] = 12 h, 10 µM, compound concentration 10 uM, replicate 2
# [5] = 24 h, 1 µM, compound concentration 1 uM, replicate 1
# [6] = 24 h, 1 µM, compound concentration 1 uM, replicate 2
# [7] = 24 h, 10 µM, compound concentration 10 uM, replicate 1
# [8] = 24 h, 10 µM, compound concentration 10 uM, replicate 2
# [9] = 48 h, 1 µM, compound concentration 1 uM, replicate 1
# [10] = 48 h, 1 µM, compound concentration 1 uM, replicate 2
# [11] = 48 h, 10 µM, compound concentration 10 uM, replicate 1
# [12] = 48 h, 10 µM, compound concentration 10 uM, replicate 2
structure (smiles),measurement,setting,value
CC(C)c1noc(N2CCC(COc3ccc(-c4ccc(S(C)(=O)=O)cc4)nc3)CC2)n1 [GSK-1292263],Population Apoptotic (%),[1],65%
same,Population Fragmented Nuclei (%),[1],28%
same,Population Healthy Nuclei (%),[1],45%
same,Population Hoechst High Intensity Objects (%),[1],12%
same,Population Membrane Permeable-Phenotype (%),[1],21%
same,Population Mitochondria Different-Phenotype (%),[1],15%
same,Population Mitotic Cells (%),[1],34%
same,Population Normal (%),[1],87%
same,Population Pyknosed Nuclei (%),[1],25%
same,Population Tubulin-Different-Phenotype (%),[1],49%
same,Total Cell Count,[1],128
same,Population Apoptotic (%),[2],50%
same,Population Fragmented Nuclei (%),[2],12%
same,Population Healthy Nuclei (%),[2],85%
same,Population Hoechst High Intensity Objects (%),[2],2%
same,Population Membrane Permeable-Phenotype (%),[2],3%
same,Population Mitochondria Different-Phenotype (%),[2],4%
same,Population Mitotic Cells (%),[2],50%
same,Population Normal (%),[2],97%
same,Population Pyknosed Nuclei (%),[2],2%
same,Population Tubulin-Different-Phenotype (%),[2],9%
same,Total Cell Count,[2],89
same,Population Apoptotic (%),[3],52%
same,Population Fragmented Nuclei (%),[3],21%
same,Population Healthy Nuclei (%),[3],45%
same,Population Hoechst High Intensity Objects (%),[3],5%
same,Population Membrane Permeable-Phenotype (%),[3],24%
same,Population Mitochondria Different-Phenotype (%),[3],5%
same,Population Mitotic Cells (%),[3],48%
same,Population Normal (%),[3],94%
same,Population Pyknosed Nuclei (%),[3],33%
same,Population Tubulin-Different-Phenotype (%),[3],49%
same,Total Cell Count,[3],160
same,Population Apoptotic (%),[4],42%
same,Population Fragmented Nuclei (%),[4],5%
same,Population Healthy Nuclei (%),[4],83%
same,Population Membrane Permeable-Phenotype (%),[4],3%
same,Population Mitochondria Different-Phenotype (%),[4],10%
same,Population Mitotic Cells (%),[4],57%
same,Population Pyknosed Nuclei (%),[4],10%
same,Population Tubulin-Different-Phenotype (%),[4],15%
same,Total Cell Count,[4],76
same,Population Apoptotic (%),[5],38%
same,Population Fragmented Nuclei (%),[5],27%
same,Population Healthy Nuclei (%),[5],39%
same,Population Hoechst High Intensity Objects (%),[5],8%
same,Population Membrane Permeable-Phenotype (%),[5],39%
same,Population Mitochondria Different-Phenotype (%),[5],12%
same,Population Mitotic Cells (%),[5],61%
same,Population Normal (%),[5],91%
same,Population Pyknosed Nuclei (%),[5],33%
same,Population Tubulin-Different-Phenotype (%),[5],75%
same,Total Cell Count,[5],112
same,Population Apoptotic (%),[6],0%
same,Population Fragmented Nuclei (%),[6],14%
same,Population Healthy Nuclei (%),[6],83%
same,Population Hoechst High Intensity Objects (%),[6],2%
same,Population Membrane Permeable-Phenotype (%),[6],2%
same,Population Mitochondria Different-Phenotype (%),[6],10%
same,Population Mitotic Cells (%),[6],100%
same,Population Normal (%),[6],97%
same,Population Pyknosed Nuclei (%),[6],2%
same,Population Tubulin-Different-Phenotype (%),[6],13%
same,Total Cell Count,[6],103
same,Population Apoptotic (%),[7],52%
same,Population Fragmented Nuclei (%),[7],20%
same,Population Healthy Nuclei (%),[7],45%
same,Population Hoechst High Intensity Objects (%),[7],10%
same,Population Membrane Permeable-Phenotype (%),[7],23%
same,Population Mitochondria Different-Phenotype (%),[7],4%
same,Population Mitotic Cells (%),[7],47%
same,Population Normal (%),[7],89%
same,Population Pyknosed Nuclei (%),[7],34%
same,Population Tubulin-Different-Phenotype (%),[7],70%
same,Total Cell Count,[7],178
same,Population Apoptotic (%),[8],36%
same,Population Fragmented Nuclei (%),[8],7%
same,Population Healthy Nuclei (%),[8],79%
same,Population Hoechst High Intensity Objects (%),[8],4%
same,Population Membrane Permeable-Phenotype (%),[8],7%
same,Population Mitochondria Different-Phenotype (%),[8],12%
same,Population Mitotic Cells (%),[8],63%
same,Population Normal (%),[8],95%
same,Population Pyknosed Nuclei (%),[8],13%
same,Population Tubulin-Different-Phenotype (%),[8],7%
same,Total Cell Count,[8],91
same,Population Apoptotic (%),[9],35%
same,Population Fragmented Nuclei (%),[9],29%
same,Population Healthy Nuclei (%),[9],54%
same,Population Hoechst High Intensity Objects (%),[9],12%
same,Population Membrane Permeable-Phenotype (%),[9],33%
same,Population Mitochondria Different-Phenotype (%),[9],8%
same,Population Mitotic Cells (%),[9],64%
same,Population Normal (%),[9],88%
same,Population Pyknosed Nuclei (%),[9],15%
same,Population Tubulin-Different-Phenotype (%),[9],50%
same,Total Cell Count,[9],100
same,Population Apoptotic (%),[10],0%
same,Population Fragmented Nuclei (%),[10],26%
same,Population Healthy Nuclei (%),[10],73%
same,Population Hoechst High Intensity Objects (%),[10],8%
same,Population Membrane Permeable-Phenotype (%),[10],21%
same,Population Mitochondria Different-Phenotype (%),[10],2%
same,Population Mitotic Cells (%),[10],0%
same,Population Normal (%),[10],91%
same,Population Pyknosed Nuclei (%),[10],0%
same,Population Tubulin-Different-Phenotype (%),[10],48%
same,Total Cell Count,[10],70
same,Population Apoptotic (%),[11],44%
same,Population Fragmented Nuclei (%),[11],27%
same,Population Healthy Nuclei (%),[11],54%
same,Population Hoechst High Intensity Objects (%),[11],14%
same,Population Membrane Permeable-Phenotype (%),[11],29%
same,Population Mitochondria Different-Phenotype (%),[11],4%
same,Population Mitotic Cells (%),[11],55%
same,Population Normal (%),[11],85%
same,Population Pyknosed Nuclei (%),[11],18%
same,Population Tubulin-Different-Phenotype (%),[11],69%
same,Total Cell Count,[11],184
same,Population Apoptotic (%),[12],66%
same,Population Fragmented Nuclei (%),[12],21%
same,Population Healthy Nuclei (%),[12],74%
same,Population Hoechst High Intensity Objects (%),[12],9%
same,Population Membrane Permeable-Phenotype (%),[12],28%
same,Population Mitochondria Different-Phenotype (%),[12],0%
same,Population Mitotic Cells (%),[12],33%
same,Population Normal (%),[12],90%
same,Population Pyknosed Nuclei (%),[12],4%
same,Population Tubulin-Different-Phenotype (%),[12],59%
same,Total Cell Count,[12],77
